Screening results from PubChem.
KCNQ1 pot = human KCNQ1 channel potentiation or activation. P51787. CHO-K1 KCNQ1, thallium flux FluxOR fluorescence; hits give high values. B-score at 10 µM. 0.35% of 310,000 active;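 active = fluorescence ratio B-score, a plate-corrected score, at least three library SD, with initial intensity B-score within 5 SD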
Target sequence (P51787 whole entry, looked up): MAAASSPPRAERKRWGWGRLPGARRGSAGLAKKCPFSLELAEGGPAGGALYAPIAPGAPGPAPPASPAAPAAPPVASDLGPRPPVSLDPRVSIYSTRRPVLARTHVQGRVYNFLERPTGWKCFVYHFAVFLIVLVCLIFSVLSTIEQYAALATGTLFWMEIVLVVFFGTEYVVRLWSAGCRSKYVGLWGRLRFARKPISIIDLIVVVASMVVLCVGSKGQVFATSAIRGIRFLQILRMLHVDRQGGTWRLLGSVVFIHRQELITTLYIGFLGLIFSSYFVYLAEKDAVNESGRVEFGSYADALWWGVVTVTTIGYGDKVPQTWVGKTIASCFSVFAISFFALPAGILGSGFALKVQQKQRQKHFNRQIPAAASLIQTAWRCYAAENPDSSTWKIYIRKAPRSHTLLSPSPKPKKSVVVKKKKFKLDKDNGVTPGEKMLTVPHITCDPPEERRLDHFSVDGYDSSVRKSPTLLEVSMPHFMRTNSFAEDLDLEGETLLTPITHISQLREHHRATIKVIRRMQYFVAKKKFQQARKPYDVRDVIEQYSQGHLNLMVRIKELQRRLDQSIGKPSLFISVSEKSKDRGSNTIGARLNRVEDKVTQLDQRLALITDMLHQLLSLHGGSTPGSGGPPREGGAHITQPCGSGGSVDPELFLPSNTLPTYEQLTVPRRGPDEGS
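assay system = KCNQ1-transfected CHO-K1 cells | medium = assay buffer with matched DMSO | probe or stimulus = depolarizing K+/Tl+ stimulus, K2SO4 and Tl2SO4 each 12.5 mM in 5x stock | dosing = single dose | incubation = dye 90 min, compound 20 min, room temperature | detection = kinetic FluxOR fluorescence, 10 s baseline plus 110 s post-stimulus | evaluation = ratio B score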
KCNK9 block = human KCNK9 channel inhibition | Q9NPC2 | HEK293 KCNK9, FluxOR thallium flux fluorescence; hits give low values | B-score at 10 µM | 1.2% of 310,000 active;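 active = ratio B-score over 3 SD below the library mean, with starting fluorescence within 5 SD of its mean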;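 note: negative B-score means less thallium flux so channel inhibition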
Cl transport mod = KCC2 (human) Cl- transport modulation. KCC2 cells, thallium flux FluoZin-2 fluorescence. B-score of Tl+ flux slope (higher = more flux/activation; lower = inhibition) at 10 µM. 2.2% of 190,000 active;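 active = thallium flux slope and its plate-corrected score both differing from the plate sample mean at a set confidence after two filtering rounds, in either direction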;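 note: slope of fluorescence scaled to starting intensity during 10 to 20 s after thallium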
KCNQ1 block = inhibitors of human KCNQ1 potassium channel | P51787 | CHO-K1 KCNQ1, FluxOR thallium flux fluorescence; hits give high values | B-score at 10 µM | 1.3% of 310,000 active | AID 2642;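 active = compounds whose thallium flux B-score, printed positive for inhibition, exceeds three library SD while starting fluorescence stays within three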;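 note: channel opened by potassium depolarization with thallium stimulus after 20 min compound exposure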
hERG protect = hERG (human) protection from proarrhythmic block; Q12809; CHO-hERG, FluxOR thallium flux, dofetilide IC70 present; activation (rescue from dofetilide block), less the hit threshold, % at 10 µM; 0.51% of 310,000 active;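 active = activation above the mean of controls blocked by dofetilide plus 5 SD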;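 note: thallium influx through hERG after potassium depolarization seen as dye fluorescence rise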
KCNK3 block = human KCNK3 channel inhibition, primary screen; CHO-KCNK3 thallium flux, FluxOR fluorescence; hits give low values; B-score at 10 µM; 0.84% of 340,000 active; AID 602410;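 active = B-score under library mean minus 4 SD, starting fluorescence ratio at most library mean plus 5 SD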;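 note: more negative B-score means stronger inhibition of thallium flux through KCNK3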
KCC2 sec1 = KCC2 (human) modulation, secondary assay. 15% of 3,700 active. HEK293-KCC2, thallium flux, FluoZin2 fluorescence; hits give high values. AID 1713. normalised thallium flux (F/F0 slope) at 10 µM. shares compounds with Cl transport mod;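 active = thallium flux slope above the same plate's solvent-only control mean plus 3 SD; inconclusive = the two replicate wells disagree; inactive = no significant difference from solvent-only control wells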
KCC2 bumet counter = thallium flux despite bumetanide block in KCC2 cells, secondary assay 3; normalized thallium flux at 10 µM; shares compounds with Cl transport mod; AID 1714; HEK293-KCC2 + bumetanide/ouabain, thallium flux FluoZin2; hits give high values; 49% of 3,700 active;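 active = thallium entry rate above the same plate's blocked-transporter control wells by more than 3 SD; inconclusive = the two repeat wells disagree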;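 note: raw slope of fluorescence over initial fluorescence between 10 and 20 s after thallium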
KCC2 secondary2 = confirmation of human KCC2 transport modulators; shares compounds with Cl transport mod; 23% of 3,700 active; HEK293-KCC2, thallium flux FluoZin2 fluorescence; actives lie on both sides; F/F0 rise rate, 10–20 s post-thallium; normalized thallium flux at 10 µM;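 active = thallium flux slope more than 3 SD above or below the plate's solvent-only control mean, mostly below; inconclusive = the two repeat wells disagreed; inactive = no significant shift from solvent-only controls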;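 note: raw slope with 0.1% DMSO as baseline and bumetanide as block control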
HEK counter1 = parental HEK flux effect, counter-screen | HEK293 parental cells, thallium flux FluoZin2, ouabain; baseline-ratio fluorescence slope, 10–20 s after thallium | thallium flux rate (normalised fluorescence) at 10 µM | shares compounds with Cl transport mod | 46% of 3,700 active;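 active = thallium flux rate significantly above the same plate's solvent-only control wells, beyond their mean plus 3 SD; inconclusive = the two replicate wells gave conflicting results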
KCC2 retest ouab = KCC2 (human) modulation, ouabain retest; shares compounds with Cl transport mod; HEK293-KCC2, thallium flux FluoZin2 fluorescence; bidirectional: low = inhibitor, high = activator; raw Tl+ flux slope (below DMSO = inhibition, above = activation) at 10 µM; 48% of 3,700 active;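 active = thallium flux slope beyond 3 SD from same-plate DMSO control mean in most replicates, usually higher, sometimes lower; inconclusive = repeat tests gave conflicting results; inactive = no significant difference from controls in most replicates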;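 note: slope of initial-normalized fluorescence between seconds 10 and 20 after thallium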
HEK293 Tl flux2 = parental HEK flux effect, counter-screen 2; 33% of 3,700 active; AID 1718; HEK293 parental, thallium flux FluoZin-2 fluorescence slope; shares compounds with Cl transport mod; thallium flux slope at 10 µM;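 active = thallium flux slope above the same plate's solvent-control mean plus 3 SD in both duplicate wells; inconclusive = duplicate wells that disagreed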;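 note: run without ouabain in cells lacking the KCC2 cotransporter; slope of fluorescence scaled to its starting value between 10 and 20 s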
* marks the source's active call; other numbers are inactive results; i = inactive; ? = inconclusive; · = no result shown. The list is not random: actives were taken first. Their share in the collection is about 4.1%.

SMILES | KCNQ1 pot | KCNK9 block | Cl transport mod | KCNQ1 block | hERG protect | KCNK3 block | KCC2 sec1 | KCC2 bumet counter | KCC2 secondary2 | HEK counter1 | KCC2 retest ouab | HEK293 Tl flux2
CC(=O)N1CCN(C(=O)COC(=O)/C=C/c2ccccc2[N+](=O)[O-])CC1 | · | · | · | · | · | i | · | · | · | · | · | ·
CN(Cc1ccccc1)S(=O)(=O)c1ccc(Cl)c(C(=O)NCCc2ccccn2)c1 | i | i | -4.38* | i | -6.4 | i | 0.00732 | 0.00497 | 0.0182* | 0.00676 | 0.012* | 0.00915
CC1Cc2ccccc2N1C(=O)CSc1nnc2n1C(C)(C)Cc1ccccc1-2 (configuration not stated) | i | i | -5.57* | i | -6.1 | i | 0.00583 | ? | 0.0237* | 0.00733 | ? | 0.0108
O=C(/C=C1\NC2(CCCC2)Cc2ccccc21)C(=O)N/N=C/c1ccccc1O | i | i | 0.1 | i | -12.0 | i | · | · | · | · | · | ·
O=C(c1ccco1)N1CCN(CC(O)COc2ccc3oc4ccccc4c3c2)CC1 (configuration not stated) | i | i | -1.08 | i | -14.9 | i | · | · | · | · | · | ·
S=c1nc(-c2ccccc2)n(CCCN2CCOCC2)c2c1CCCC2 | i | i | 12.4* | i | 6.8* | i | 0.0184* | 0.0241* | 0.034 | 0.026* | 0.0375* | ?
COc1cc(/C=C/c2ccc3c(Br)cc(Br)c(O)c3n2)ccc1O | i | i | 7.52* | i | 4.7* | i | 0.0107 | 0.0126* | 0.0347 | 0.00906* | 0.0232 | 0.0102
Cc1ccc(C2=Nn3c(COc4ccc(Cl)cc4)nnc3SC2CC(=O)O)cc1 (configuration not stated) | i | i | · | i | -1.9 | i | · | · | · | · | · | ·
CCOc1cccc(-c2c(C(=O)N/N=C/c3ccsc3)nnn2-c2nonc2N)c1 | i | i | · | i | -9.6 | i | · | · | · | · | · | ·
Cc1nn(CCc2nn[nH]n2)c2nc(C(F)(F)F)cc(C(F)(F)F)c12 | i | i | -0.0954 | i | -4.6 | i | · | · | · | · | · | ·
O=C(NC(=S)Nc1ccccc1N1CCCCC1)c1cccs1 | 12* | i | 18.3* | i | 7.5* | i | ? | 0.0353* | 0.0345 | 0.0509* | 0.0425* | 0.0158*
Cc1c(N2C(=O)/C(=C\c3ccccc3O)SC2=S)c(=O)n(-c2ccccc2)n1C | 42* | i | 51.9* | i | 17.5* | i | 0.027* | 0.0625* | 0.0679* | 0.0678* | 0.0626* | 0.0636*
Cc1ccc(C(=O)NCC(=O)NCC(c2cccs2)N(C)C)cc1C (configuration not stated) | · | · | · | · | · | i | · | · | · | · | · | ·
O=S(=O)(NCCSc1ccccc1)c1ccc2c(c1)OCCO2 | i | i | · | i | -10.2 | i | ? | 0.00461 | 0.0323 | 0.00626 | ? | 0.0107
O=C(CCCc1nc2ccccc2s1)NCc1ccc(F)cc1 | i | i | -3.95* | i | -5.6 | i | 0.0139* | 0.0183* | 0.034 | 0.0118* | 0.0227 | 0.0124*
COc1cccc(C(=O)OCC(=O)NC(=O)NC2CCCC2)c1O | i | i | 10.8* | i | -4.9 | i | 0.01 | 0.017* | 0.0345 | 0.0203* | 0.0265* | 0.0144*
COc1cccc(-c2nc(NCCN3CCOCC3)c3ccccc3n2)c1O | i | i | -0.041 | i | -27.4 | i | 0.0103 | 0.00716 | 0.0328 | 0.00784 | 0.0215 | ?
Clc1cccc(CSc2nnc(-c3ccccn3)n2Cc2ccco2)c1 | i | i | · | i | -19.0 | i | · | · | · | · | · | ·
C=CCC[C@H](Cc1ccc(F)cc1)C(=O)OC[C@@H](Cc1c[nH]c2ccccc12)NC(=O)[C@H](CC=C)CC(=O)N(CCO)Cc1ccccc1 | · | · | · | · | · | i | · | · | · | · | · | ·
Cn1c(C(=O)OC(C(=O)NC2CCCC2)c2cccnc2)cc2sccc21 (configuration not stated) | i | i | -2.72* | i | -10.0 | i | 0.00833 | 0.00625 | 0.028 | 0.0075 | 0.0448* | 0.011*
CC(NC(=O)CN1CCOCC1)c1ccccc1 (configuration not stated) | i | i | · | i | -7.3 | i | · | · | · | · | · | ·
CCN(C(=O)COC(=O)c1n[nH]c2ccccc12)c1ccccc1 | · | · | · | · | · | i | · | · | · | · | · | ·
O=[N+]([O-])c1ccc(NC(=S)NCCc2ccc(Cl)cc2)cc1 | i | i | -4.99* | 8* | -14.1 | i | 0.0171 | 0.00311 | 0.0256* | ? | 0.0143 | 0.00992
Cc1nc(C)c(N)c(=O)[nH]1 | i | i | 1.26 | i | -1.2 | i | · | · | · | · | · | ·
COC(=O)C1=C(C)N(C2CCCCC2)C(=O)C1 | i | i | 6.24* | i | -9.8 | i | 0.00699 | 0.0068 | 0.0288 | 0.00698 | 0.0189 | 0.00903
O=C(NCc1nc(-c2ccccc2)cs1)c1ccccc1 | i | i | -4.27* | i | -7.5 | i | 0.00682 | ? | 0.0219* | 0.0076 | ? | 0.0115
CCOc1ccc(N2C(=O)C3Sc4[nH]c(=O)sc4C(/C=C/c4ccccc4)C3C2=O)cc1 (configuration not stated) | i | i | -5.55* | i | -4.6 | i | 0.00674 | ? | 0.0188* | 0.00833 | 0.0146* | 0.0113
O=C(O)/C=C/c1ccccc1Oc1ccc(Cl)cc1Cl | i | i | -6.58* | i | 1.6 | i | 0.00511 | 0.00596* | 0.0214* | 0.00682 | ? | 0.01
CCOc1ccc2nc(N3C(=O)CNC3=S)sc2c1 | i | i | 9.96* | i | -3.1 | i | 0.014* | 0.0306* | 0.0312 | 0.0139* | 0.0255* | 0.0123*
COc1ccc(C(=O)NCCCc2ccccc2)cc1 | i | i | · | i | -8.6 | i | · | · | · | · | · | ·
